Screening results (PubChem BioAssay)
An excerpt weighted towards active compounds, which were near 2.3% of everything screened.
Apaf-1 inh: human Apaf-1 inhibition | reconstituted apoptosome caspase-3 activity, DEVD-Rh110 fluorescence | inhibition, % at 20 µM | 330,000 tested, 0.71% active | O14727; active = inhibition of at least 40% at 20 µM;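 note: plate controls were DMSO wells for no effect and DEVD-CHO caspase inhibitor wells for full effect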
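detection = Rh110 fluorescence intensity | test system = biochemical Apaf-1 apoptosome reconstitution | also added = cytochrome c and DEVD-Rh110 substrate | schedule = 30 min plus 50 min, RT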
PAFAH1B2 inh: inhibitors of human PAFAH1B2. P68402. recombinant PAFAH1B2, FP-rhodamine activity probe, fluorescence polarization. inhibition, % at 3.39 µM. 340,000 tested, 1.2% active. AID 492953;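 active = inhibition above the mean of all tested compounds plus 3 SD, cut at about 24% in these data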;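 note: 0% = enzyme with DMSO and 100% = wells lacking PAFAH1B2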
PAFAH2 inh: inhibitors of human PAFAH2. Q99487. recombinant PAFAH2, FP-rhodamine activity probe, fluorescence polarization. inhibition, % at 3.39 µM. 340,000 tested, 0.99% active. AID 492956;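 active = inhibition above the mean over all tested compounds plus 3 SD, cut at about 30% in these data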;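 note: inhibitors block probe labeling of enzyme so polarization drops; 0% = enzyme with DMSO and 100% = wells lacking PAFAH2 protein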
PAFAH1B3 inh: PAFAH1B3 (human) inhibition. AID 492972. 340,000 tested, 0.28% active. inhibition, % at 3.39 µM. Q15102. recombinant PAFAH1B3, FP-rhodamine probe, fluorescence polarization;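 active = inhibition above the screen-wide average of all tested compounds plus 3 SD, cut at about 25% in these data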;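 note: 0% = enzyme with DMSO only and 100% = wells lacking PAFAH1B3 protein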
Target sequence (Q15102 whole entry, looked up): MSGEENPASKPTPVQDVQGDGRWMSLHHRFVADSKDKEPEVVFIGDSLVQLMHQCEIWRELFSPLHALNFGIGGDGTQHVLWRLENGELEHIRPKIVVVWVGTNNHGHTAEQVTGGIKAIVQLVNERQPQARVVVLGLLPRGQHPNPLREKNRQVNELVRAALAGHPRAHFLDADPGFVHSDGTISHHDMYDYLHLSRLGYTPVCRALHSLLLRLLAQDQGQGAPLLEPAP
TDP2 inh: TDP2 (human) inhibition, absorbance primary screen; 370,000 tested, 0.34% active; O95551; AID 720702; recombinant TDP2, T5PNP hydrolysis, p-nitrophenol absorbance 415 nm; inhibition, % at 12.8 µM;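 active = inhibition above the mean of all tested compounds plus 3 SD, set per campaign, cut at about 25% in these data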;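 note: 0% = DMSO with enzyme and 100% = buffer with substrate but no TDP2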
Target sequence (O95551 whole entry, looked up): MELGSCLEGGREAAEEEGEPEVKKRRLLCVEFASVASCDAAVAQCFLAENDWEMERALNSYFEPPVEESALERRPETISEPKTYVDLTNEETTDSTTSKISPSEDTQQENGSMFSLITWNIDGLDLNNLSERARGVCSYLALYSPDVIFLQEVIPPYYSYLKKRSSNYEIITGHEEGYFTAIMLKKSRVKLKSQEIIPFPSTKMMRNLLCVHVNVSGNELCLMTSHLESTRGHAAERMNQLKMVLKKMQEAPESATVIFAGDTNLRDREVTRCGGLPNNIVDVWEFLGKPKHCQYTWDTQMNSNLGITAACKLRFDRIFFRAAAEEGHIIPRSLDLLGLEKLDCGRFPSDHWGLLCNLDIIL
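Incubation: 2 h at 37 °C; Test system: recombinant human TDP2; Quantity: enzyme 120 nM; Read-out basis: percent inhibition; Medium: 50 mM Tris-HCl pH 7.5 with Mg2+, KCl, DTT, BSA; Repeats: single replicate; Compound: 12.8 µM single point, 1% DMSO; Signal: epi absorbance; Reagent: 5 mM T5PNP chromogenic substrate; Benchmarks: no-enzyme high, DMSO-plus-enzyme low.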
* marks the source's active call; other numbers are inactive results.

Screening Cc1cc(Br)c(NC(=O)COC(=O)CC2CC3CCC2C3)c(Br)c1 (stereo not drawn) returned Apaf-1 inh 13, PAFAH1B2 inh 8, PAFAH2 inh 74*, PAFAH1B3 inh 8 and TDP2 inh 3.
Cc1ccc(S(=O)(=O)N2[C@@H](c3ccc(C(C)(C)C)cc3)C(C(=O)O)=CC[C@H]2c2cccc(Cl)c2)cc1 was read as Apaf-1 inh 17, PAFAH1B2 inh 78*, PAFAH2 inh 6, PAFAH1B3 inh -3 and TDP2 inh 5.
O=C(O)c1ccc(/C=C2\SC(=S)N(NC(=O)c3ccccc3)C2=O)cc1 was read as Apaf-1 inh 10, PAFAH1B2 inh -5, PAFAH2 inh -13, PAFAH1B3 inh -1 and TDP2 inh 21.
Screening COc1ccnc(N2CCN(c3ccc(Cl)cc3)CC2)c1C#N returned Apaf-1 inh 10, PAFAH1B2 inh 24*, PAFAH2 inh 7, PAFAH1B3 inh 5 and TDP2 inh -5.
`Cc1ccc(NC(=O)CCNS(=O)(=O)c2ccccc2)c(C(=O)c2ccccc2)c1` gave Apaf-1 inh 3, PAFAH1B2 inh 8, PAFAH2 inh -1, PAFAH1B3 inh 11 and TDP2 inh 0.
For COC(=O)c1cc2c(c3c4ccccc4n(S(=O)(=O)c4ccc(C)cc4)c13)C(=O)N(CC(C)C)C2 the results were TDP2 inh -5.
`NS(=O)(=O)c1ccc(CNS(=O)(=O)c2ccc(Cl)nc2)cc1` gave Apaf-1 inh -14, PAFAH1B2 inh 4, PAFAH2 inh -1, PAFAH1B3 inh 8 and TDP2 inh -5.
O=C(CCSc1ccc(Cl)cc1)NCc1ccncc1 was read as Apaf-1 inh -16, PAFAH1B2 inh 12, PAFAH2 inh -3, PAFAH1B3 inh 0 and TDP2 inh -15.
Screening CC(C)(CNC(=O)c1cccc(NS(=O)(=O)c2ccc(Br)cc2)c1)N1CCOCC1 returned Apaf-1 inh -1, PAFAH1B2 inh 27*, PAFAH2 inh 2, PAFAH1B3 inh 6 and TDP2 inh 1.
For O=C1CCCC2=C1[C@@]1(O[C@H]3C=CC=CN23)C(=O)N(c2ccccc2)c2ccccc21 the results were TDP2 inh -2.
Screening O=S(=O)(c1ccc(Cl)cc1)N1CCC(c2nc3ccccc3[nH]2)CC1 returned Apaf-1 inh 1, PAFAH1B2 inh 27*, PAFAH2 inh 11, PAFAH1B3 inh 4 and TDP2 inh 8.
For C[C@@H]1CN([C@@H](C)CN(C)C)C(=O)c2cc(NC(=O)Nc3ccccc3)ccc2O[C@@H](C)CCCCO[C@H]1CN(C)S(=O)(=O)c1ccc(F)cc1 the results were TDP2 inh -4.
COC(=O)[C@]12C[C@H](CC(=O)NCC3CCCCC3)C(=O)N(Cc3ccc(Cl)cc3Cl)C1=C[C@H](C(C)(C)C)O[C@@H]2C was read as TDP2 inh 5.
Cc1cc(C(=O)OCC(=O)Nc2ccc(F)cc2F)c(C)o1 was read as Apaf-1 inh -6, PAFAH1B2 inh 9, PAFAH2 inh 45*, PAFAH1B3 inh 3 and TDP2 inh -7.
`C=CCN1[C@@H](Cc2ccccc2)COc2cccc(N3CCCC3)c2S1(=O)=O` gave TDP2 inh -7.
For CCCC[C@H]1C2CC(OC(=O)NCc3ccc(Cl)cc3)C(C2)[C@H]2CCCCN21 (stereo partly drawn) the results were TDP2 inh 1.
For Cc1nc2cc(C(F)(F)F)ccc2n1CCNc1nc(-c2ccc([N+](=O)[O-])c(Cl)c2)cs1 the results were Apaf-1 inh 21, PAFAH1B2 inh 24, PAFAH2 inh 1, PAFAH1B3 inh 6 and TDP2 inh -9.
Screening COC(=O)c1c(C(=O)OC)c2cccc3cc(-c4ccccc4)c4ccc1c4n32 returned Apaf-1 inh 65*, PAFAH1B2 inh 7, PAFAH2 inh 14, PAFAH1B3 inh 6 and TDP2 inh 16.
`COc1ccc(Cn2nnnc2C(c2cc3cccc(C)c3[nH]c2=O)N2CCN(C)CC2)cc1` (stereo not drawn) gave Apaf-1 inh 4, PAFAH1B2 inh 29*, PAFAH2 inh -4, PAFAH1B3 inh -1 and TDP2 inh 7.
`CCn1cc(C(=O)N[C@H](C(=O)NC(C)(C)CO)C(C)C)c(=O)c2cc3c(cc21)OCO3` gave Apaf-1 inh -1, PAFAH1B2 inh 3, PAFAH2 inh 5, PAFAH1B3 inh -3 and TDP2 inh 25*.
C#CCN1C(=O)[C@]2(NCCc3c2[nH]c2ccc(OC)cc32)c2ccccc21 was read as TDP2 inh 4.
Cc1ccc(C=Nn2c(-c3n[nH]c4c3CCC4)n[nH]c2=S)s1 was read as TDP2 inh -11.
For COc1ccc(/C=N/NC(=O)c2cccnc2)c2ccccc12 the results were Apaf-1 inh 7, PAFAH1B2 inh 155*, PAFAH2 inh active, PAFAH1B3 inh 199* and TDP2 inh 7.
Screening CCN(c1ccccc1)c1nc(=O)c2cccnc2s1 returned Apaf-1 inh -5, PAFAH1B2 inh 8, PAFAH2 inh 5, PAFAH1B3 inh 12 and TDP2 inh 1.
For CC(=O)Nc1ccc(S(=O)(=O)N(C)CC(=O)OCC(=O)NC(C)C23CC4CC(CC(C4)C2)C3)cc1 (stereo not drawn) the results were Apaf-1 inh 6, PAFAH1B2 inh 25*, PAFAH2 inh 7, PAFAH1B3 inh 8 and TDP2 inh 2.
For Cc1c(C)c2c(OCC(=O)O)cc3c(c2oc1=O)CCC(C)(C)O3 the results were Apaf-1 inh 0, PAFAH1B2 inh 12, PAFAH2 inh 60*, PAFAH1B3 inh 9 and TDP2 inh 14.
For CCOC(=O)[C@]12CCCCC/C=C\1N(CCc1ccc(Cl)cc1)C(=O)[C@H]2CC(=O)NCc1cccc(C(F)(F)F)c1 the results were TDP2 inh -1.
For O=C(CN1CCCC1)N1c2ccccc2Sc2ccc(Cl)cc21 the results were Apaf-1 inh -2, PAFAH1B2 inh 3, PAFAH2 inh -2, PAFAH1B3 inh 4 and TDP2 inh -6.
Screening CCOc1ncccc1C(=O)OCC(=O)NCc1ccc2c(c1)OCO2 returned Apaf-1 inh 6, PAFAH1B2 inh 0, PAFAH2 inh 1, PAFAH1B3 inh -3 and TDP2 inh 0.
COc1cccc(-c2ccc(C#N)c(=O)[nH]2)c1 was read as Apaf-1 inh -14, PAFAH1B2 inh -1, PAFAH2 inh 7, PAFAH1B3 inh 0 and TDP2 inh 2.
`OCCCN1CCC2(CCC(c3ccccc3)CC2)C1` (stereo not drawn) gave TDP2 inh 8.
For Cc1ccc(S(=O)(=O)N2[C@@H](c3ccc(Cl)cc3)C(C(=O)O)=CC[C@H]2c2ccc(C(C)C)cc2)cc1 the results were Apaf-1 inh 20, PAFAH1B2 inh 93*, PAFAH2 inh 16, PAFAH1B3 inh 8 and TDP2 inh -5.
`Cc1cccc(/C=C/C(=O)c2cc(Br)ccc(=O)c2O)c1` gave Apaf-1 inh 7, PAFAH1B2 inh 3, PAFAH2 inh 34*, PAFAH1B3 inh 13 and TDP2 inh -6.
